This note sets out measurements from ChEMBL document CHEMBL2010776, “Synthesis and structure elucidation of novel fused 1,2,4-triazine derivatives as potent inhibitors targeting CYP1A1 activity” (Bioorg Med Chem, 2012).

Molecules are shown by their SMILES.

Data set [1] deals with T1, CYP1A1 (Rattus norvegicus, UniProt P00185).
T1 sequence (P00185 whole entry): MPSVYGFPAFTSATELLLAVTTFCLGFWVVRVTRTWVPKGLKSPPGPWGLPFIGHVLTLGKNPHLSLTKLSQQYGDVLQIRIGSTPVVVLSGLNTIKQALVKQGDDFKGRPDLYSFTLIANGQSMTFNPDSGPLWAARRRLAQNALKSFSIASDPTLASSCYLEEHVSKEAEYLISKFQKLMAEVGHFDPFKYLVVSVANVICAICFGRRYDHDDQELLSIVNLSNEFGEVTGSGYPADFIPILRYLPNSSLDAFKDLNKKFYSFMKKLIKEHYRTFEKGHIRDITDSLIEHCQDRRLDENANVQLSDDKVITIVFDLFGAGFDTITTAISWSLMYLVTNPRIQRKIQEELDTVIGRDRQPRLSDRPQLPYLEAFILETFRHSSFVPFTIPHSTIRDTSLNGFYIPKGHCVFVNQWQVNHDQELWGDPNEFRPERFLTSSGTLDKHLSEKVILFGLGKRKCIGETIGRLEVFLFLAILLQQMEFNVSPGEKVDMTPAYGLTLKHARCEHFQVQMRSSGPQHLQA
Put plainly: Inhibition of CYP1A1 activity in rat liver microsomes using benzo[alpha]pyrene as substrate at 100 nmol after 10 mins by fluorescence analysis. More on the design: species or system Microsome. To be noted: probe benzo[alpha]pyrene. The procedure, abridged: (§1)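 AHH assay, 1 mL mix: 50 mM Tris–HCl pH 7.4, […], 100 nmol test compound, 0.1 mL microsomal protein (10 mg/mL) from PAH-induced rat liver (105,000 g pellet, resuspended in 0.1 M K phosphate pH 7.4). Started with 100 nmol benzo[a]pyrene, 37 °C 10 min, acetone stop; 3-OH-BaP hexane-extracted, fluorescence ex 396/em 522 nm; percent change in activity.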
(Liver microsomes are a subcellular fraction often used to study metabolism.)

The target in data set [2] is T2, Cytochrome P450 1A1 (Rattus norvegicus, UniProt P00185).
T2 sequence (P00185 whole entry): T1 sequence (P00185 whole entry)
Put plainly: Inhibition of CYP1A1 activity in rat liver microsomes using benzo[alpha]pyrene as substrate after 10 mins by fluorescence analysis. More on the design: species or system Microsome. The procedure, abridged:
as §1

For data set [3], the system named is Mus musculus. In words: Acute toxicity in mouse assessed as tolerability up to 350 mg/kg, po. It counts as organism-based. Further details: dose 350 mg/kg, route oral. To be noted: in vivo.
Data set [4] deals with Mus musculus. Put plainly: Acute toxicity in mouse assessed as tolerability up to 150 mg/kg, ip. More on the design: dose 150 mg/kg, route intraperitoneal. To be noted: in vivo. The format is organism-based. The procedure, abridged:
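Mice in groups of six; compound suspended in corn oil and given intraperitoneally at 1, 5, 10, 50 or 150 mg/kg; vehicle-only control group. Body weight recorded before dosing and on days 7 and 14 (termination).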

Data set [5] in a line: Toxicity in po dosed mouse. It counts as organism-based. As to conditions: in vivo.

For orientation: inhibition means the relative decrease from the control value, in per cent. The low end stands for little suppression, the high end for strong suppression. A word on the IC50: it is the concentration at which inhibition is half-maximal. Higher therefore signals weaker potency. For orientation: LD50 means the dose expected to kill half of the subjects tested.

For the molecule `COc1ccc(CC2=NN3C(=NN(C(C)=O)C3(C)c3ccccc3)N(NC(C)=O)C2=O)cc1` (stereo unspecified), the inhibition at 10 min in data set [1] came out at 59.8%. The molecule further yielded a half-maximal inhibitory concentration (IC50) in data set [2] of 8.36 nM.
In the case of `CC(=O)NN1C(=O)C(Cc2ccccc2)=NN2C1=NN(C(C)=O)C2(C)c1ccc(C)cc1` (stereo unspecified), the inhibition at 10 min in data set [1] is 75.6%. This molecule also yielded an IC50 in data set [2] of 6.62 nM.
`CC(=O)NN1C(=O)C(Cc2ccccc2)=NN2C1=NN(C(C)=O)C2(C)c1ccc(Cl)cc1` (racemic) came in with an inhibition at 10 min in data set [1] of 87.9%. Further, half-maximal inhibition in data set [2] (IC50) required 5.69 nM. The Activity result in data set [3] and in data set [4] was “Non-toxic” throughout. Besides, the LD50 in data set [5] was > 350 mg/kg.
The molecule `CC(=O)NN1C(=O)C(Cc2ccccc2)=NN2C1=NN(C(C)=O)C2(C)c1ccccc1` (stereo unspecified) returned an inhibition at 10 min in data set [1] of 37.9%. This molecule also registered an IC50 in data set [2] of 13.2 nM.
For `COc1ccc(CC2=NN3C(=NN(C(C)=O)C3c3ccccc3)N(N(C(C)=O)C(C)=O)C2=O)cc1` (stereo unspecified), in that order: 57.6% and 86.7 nM.
For `COc1ccc(CC2=NN3C(=NN(C(C)=O)C3(C)c3ccc(C)cc3)N(N(C(C)=O)C(C)=O)C2=O)cc1` (stereo unspecified), in that order: 48.2% and 10.4 nM.
On the same counts, the results for `CC(=O)N1N=C2N(N=C(Cc3ccccc3)C(=O)N2N(C(C)=O)C(C)=O)C1c1ccccc1` (stereo unspecified) are 20.6% and 24.2 nM.
In the case of `Nn1c(N/N=C2\C(=O)Nc3ccccc32)nnc(Cc2ccccc2)c1=O`, in data set [1], the inhibition at 10 min is 92.2%. Moreover, 5.42 nM corresponded to half-maximal inhibition in data set [2] (IC50). The Activity entry in data set [3] and in data set [4] was “Non-toxic” in each case. For the same molecule, the LD50 in data set [5] is > 350 mg/kg.
In data set [1], `COc1ccc(C2N(C(C)=O)N=C3N2N=C(Cc2ccccc2)C(=O)N3N(C(C)=O)C(C)=O)cc1` (stereo unspecified) registered an inhibition at 10 min of 51.5%. In data set [2], this molecule showed an IC50 of 9.71 nM.
`COc1ccc(CC2=NN3C(=NN(C(C)=O)C34C(=O)N(C(C)=O)c3ccccc34)N(N(C(C)=O)C(C)=O)C2=O)cc1` (stereo unspecified) returned an inhibition at 10 min in data set [1] of 81.5%. Further, the IC50 in data set [2] was found to be 61.4 nM. In addition, the Activity entry in data set [3] and in data set [4] was “Non-toxic” each time. Further, in data set [5], the LD50 was > 350 mg/kg.
In turn, `COc1ccc(Cc2nnc(N/N=C3\C(=O)Nc4ccccc43)n(N)c2=O)cc1` came in with an inhibition at 10 min in data set [1] of 90.5%. This molecule returned an IC50 in data set [2] of 5.53 nM. Besides, the Activity entry in data set [3] and in data set [4] was “Non-toxic” in each case. Also, in data set [5], the LD50 is > 350 mg/kg.
For the molecule `CC(=O)N1C(=O)C2(c3ccccc31)N(C(C)=O)N=C1N(N(C(C)=O)C(C)=O)C(=O)C(Cc3ccccc3)=NN12` (stereo unspecified), the inhibition at 10 min in data set [1] is 64.6%. This molecule also gave an IC50 in data set [2] of 7.74 nM.
